Reference: ChEMBL document CHEMBL4354812, “N-Benzyl/Aryl Substituted Tryptanthrin as Dual Inhibitors of Indoleamine 2,3-Dioxygenase and Tryptophan 2,3-Dioxygenase” (J Med Chem, 2019)
Active and inactive are the calls of the source. The calls are words filed in the database; no cut-off is given here.

Key:
[1] = biological target: Tryptophan 2,3-dioxygenase (Homo sapiens, UniProt P48775); experiment: Inhibition of human TDO transfected in HEK293 cells assessed as reduction in kynurenine production using L-tryptophan as substrate incubated for 12 hrs; type: cell-based
Chain of Tryptophan 2,3-dioxygenase (P48775 whole entry): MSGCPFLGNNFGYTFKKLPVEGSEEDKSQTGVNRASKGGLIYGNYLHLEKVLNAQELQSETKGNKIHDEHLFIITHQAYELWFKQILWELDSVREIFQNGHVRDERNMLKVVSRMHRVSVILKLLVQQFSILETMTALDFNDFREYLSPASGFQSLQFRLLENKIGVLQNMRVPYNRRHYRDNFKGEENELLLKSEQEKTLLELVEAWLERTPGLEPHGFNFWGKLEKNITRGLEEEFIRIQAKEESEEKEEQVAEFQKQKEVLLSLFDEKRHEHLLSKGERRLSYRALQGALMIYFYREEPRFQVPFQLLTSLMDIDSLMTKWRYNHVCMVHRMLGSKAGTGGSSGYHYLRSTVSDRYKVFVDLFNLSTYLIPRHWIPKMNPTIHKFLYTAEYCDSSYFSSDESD
How it was run: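 U87 MG cells (hIDO2) or HEK293 cells (hTDO) were transiently transfected at 80% confluence, with empty vector as control. After 18 h, cells were seeded 2.5 × 10⁴/well in medium with 200 μM L-Trp. Compound serial dilutions were added after a further 6 h (IDO2) or 12 h (TDO). Reactions were stopped 24 h (IDO2) or 8 h (TDO) later with TCA, heated 65 °C 15 min, and Kyn read with DMAB at 492 nm. IC50 by nonlinear regression.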

[2] = biological target: T1, Indoleamine 2,3-dioxygenase 2 (Homo sapiens) (UniProt Q6ZQW0); experiment: Binding affinity to human IDO2 assessed as change in spectral signal at 200 uM by CPMG NMR spectrometry analysis
T1 sequence (whole entry): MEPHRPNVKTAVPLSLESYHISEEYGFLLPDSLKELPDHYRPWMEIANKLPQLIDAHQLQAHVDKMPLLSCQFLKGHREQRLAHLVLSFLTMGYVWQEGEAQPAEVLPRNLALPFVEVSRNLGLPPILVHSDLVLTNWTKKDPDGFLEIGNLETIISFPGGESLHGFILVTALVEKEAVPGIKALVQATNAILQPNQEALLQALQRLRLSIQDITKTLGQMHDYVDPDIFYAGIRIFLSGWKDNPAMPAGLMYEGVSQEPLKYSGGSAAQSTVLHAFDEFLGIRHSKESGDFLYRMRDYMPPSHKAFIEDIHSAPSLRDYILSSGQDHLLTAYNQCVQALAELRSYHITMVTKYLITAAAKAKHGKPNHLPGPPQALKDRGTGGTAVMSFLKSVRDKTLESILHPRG

[3] = biological target: T1, Indoleamine 2,3-dioxygenase 2 (Homo sapiens); experiment: Binding affinity to human IDO2 at 200 uM by STD NMR spectrometry analysis
Mus musculus [4] = experiment: (§1) In vivo inhibition of IDO1/2/TDO in C57BL/6 mouse assessed as decrease in LPS-stimulated kynurenine pathway by measuring increase in serum tryptophan level at 60 mg/kg, ig pretreated for 24 hrs with Escherichia coli LPS followed by compound treatment measured at 12 hrs post-treatment by HPLC analysis; type: functional, organism-based
How it was run: (§2)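 C57BL/6 mice were given ip saline or E. coli LPS 5 mg/kg. 24 h later they received ig 60 mg/kg compound or 0.5% CMC-Na. Blood was taken at 1, 6, 12, 24 and 30 h after dosing. Serum Trp and Kyn were measured by HPLC and the Kyn/Trp ratio calculated. n = 3–5 mice/group.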

Mus musculus [5] = experiment: as §1, with “24” for “12”; type: functional, organism-based; how it was run: as §2
Mus musculus [6] = experiment: In vivo inhibition of IDO1/2/TDO in C57BL/6 mouse assessed as decrease in LPS-stimulated kynurenine pathway by measuring effect on kynurenine level at 60 mg/kg, ig pretreated for 24 hrs with Escherichia coli LPS followed by compound treatment measured at 1 to 30 hrs post-treatment by HPLC analysis; type: functional, organism-based; how it was run: as §2
Mus musculus [7] = experiment: In vivo blockade of kynurenine pathway in Kunming mouse implanted with mouse H22 cells assessed as decrease in kynurenine level in serum at 45 mg/kg, po qd for 2 weeks by HPLC analysis; type: functional, organism-based
How it was run: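 H22 tumor-bearing Kunming mice received oral dosing once daily in 0.5% CMC-Na for 2 weeks. Serum Trp and Kyn were measured by HPLC on a C18 column with 15 mM sodium acetate (pH 3.6) containing 4% acetonitrile, UV detection at 280 and 360 nm. Kyn/Trp ratio calculated. n = 9–10/group.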

IC50 [1]: 90 nM
Activity [2]: Active
Activity [3]: Active
Compound: CN1CCN(Cc2ccc3nc4n(c(=O)c3c2)-c2ccc(F)cc2C4=O)CC1
inhibition (Mus musculus [4]): Active
inhibition (Mus musculus [5]): Active
inhibition (Mus musculus [6]): inactive
Activity (Mus musculus [7]): Active
